Screening results deposited in PubChem BioAssay by Broad Institute.
MITF TRPM1 HTS = increases MITF-driven TRPM1 promoter luciferase signal; SK-MEL-5 TRPM1-promoter luciferase, 24 h; % of positive control, neutral wells = 0; activation, % at 12.5 µM; 300,000 tested, 0.75% active; AID 588334;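 active means mean activation of at least 80% with every replicate also reaching 80%; inconclusive means mean reaches 80% but some replicate falls short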;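 further: 0% = neutral control wells and 100% = parthenolide positive control wells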
esBAF inh = SWI/SNF esBAF complex inhibition; mouse ES cells, Bmi1-luciferase knock-in reporter, 24 h; 100% = twice the neutral-well signal; reporter increase, % at 12.5 µM; 350,000 tested, 2% active; AID 602393; in the data active means activation above about 40%; inconclusive means no clear call, values can overlap the other calls;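 further: 0% = median of the plate's neutral control wells and 100% = double that signal; a rise in the Bmi1 reporter signal indicates esBAF inhibition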
Wnt bcat act = activates Wnt/beta-catenin signaling in a reporter cell assay | activator, plate reader | activation, % at 9.35 µM | 300,000 tested, 1.2% active | AID 743398; in the data active means activation above about 30%, passing the limit was not always enough; inconclusive means no clear call, values can overlap the other calls;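 further: 0% = neutral control wells and 100% = positive control wells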
Vif imaging = blocks HIV Vif function; 340,000 tested, 0.35% active; inhibition, % at 7.49 µM; AID 602346; HEK293T cells, Vif self-association by quenched fluorescence, imaging, 24 h; in the data active means inhibition above about 50%, passing the limit was not always enough; inconclusive means no clear call, values can overlap the other calls; inactive means below about 31%
Xi reactivation = reactivates the inactive X chromosome in mouse fibroblasts. activation, % at 7.58 µM. XiGFP mouse fibroblasts, % GFP-positive cells imaging, 3 d; cells co-treated with 5-aza-dC sensitizer; scaled so ellipticine positive control = 100%. 360,000 tested, 0.055% active;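 active means mean normalized replicate activation at least 10% and every replicate at or above 10%; inconclusive means only one of the two criteria met; inactive means mean below 10% and not all replicates reach 10%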;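 further: 0% = median of on-plate neutral control wells and 100% = ellipticine 6 µM median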
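Material: XiGFP fibroblasts, SV40-immortalized. Buffer or medium: DMEM plus 5-aza-dC sensitizer. Compound: single concentration per compound, delivered by pin transfer. Times: 3 days compound exposure. Controls: ellipticine 6 µM.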
An asterisk follows results filed as active. In the library only some 2.6% were active in any assay of this set; here they are far more common.

For Nc1ccc(-c2nc3ccccc3[nH]2)cc1 the results were MITF TRPM1 HTS 7, esBAF inh -36, Wnt bcat act inconclusive, Vif imaging 12 and Xi reactivation inconclusive.
N#C/C(=C\c1ccc(Sc2ccccc2)o1)c1nc2ccccc2[nH]1 was read as MITF TRPM1 HTS 121*, Wnt bcat act -3, Vif imaging 5 and Xi reactivation 0.
For O=C(Nc1ccc(Cl)cc1Cl)c1csc(-c2cccnc2)n1 the results were MITF TRPM1 HTS 27, esBAF inh 64*, Wnt bcat act -1, Vif imaging -4 and Xi reactivation 0.
Screening CCCn1ncc2c(Nc3ccc(C)c(C)c3)ncnc21 returned MITF TRPM1 HTS 98*, esBAF inh 67*, Wnt bcat act 20, Vif imaging 9 and Xi reactivation 0.
For CC(C)NC(=O)N(C)C[C@@H]1Oc2cc(-c3cccnc3)ccc2S(=O)(=O)N([C@H](C)CO)C[C@@H]1C the results were esBAF inh 6 and Xi reactivation 0.
For COc1ccc(/C=C/C(=O)NC(=S)NNC(=O)c2cccs2)cc1 the results were MITF TRPM1 HTS -20, Wnt bcat act 1, Vif imaging 67* and Xi reactivation 0.
Screening Oc1ccc(/C=N/Nc2cccc(Cl)n2)c(O)c1 returned MITF TRPM1 HTS 109*, esBAF inh 34, Wnt bcat act 18, Vif imaging 19 and Xi reactivation 0.
For Cc1cc(Br)ccc1OCc1nc(-c2cccnc2)no1 the results were esBAF inh 85*, Wnt bcat act 38* and Vif imaging 0.
CCCOc1ccc(-c2csc(N)n2)cc1[N+](=O)[O-] was read as MITF TRPM1 HTS 99*, Wnt bcat act -2, Vif imaging -9 and Xi reactivation 0.
For CCN(CC)c1nc(C)nc2c1cnn2CCc1ccccc1 the results were MITF TRPM1 HTS 89*, esBAF inh 80* and Vif imaging 35.
Screening Brc1ccc(Nc2nc(-c3cccnc3)cs2)cc1 returned MITF TRPM1 HTS 26, Wnt bcat act 0, Vif imaging 8 and Xi reactivation 0.
For O=C(COc1ccc(Cl)cc1)Nc1ccc(Cl)cn1 the results were MITF TRPM1 HTS 67, esBAF inh 34 and Vif imaging 4.
`O=C(Nc1ccc(Cl)cc1)c1ccc2c(c1)OCO2` gave MITF TRPM1 HTS 71 and Vif imaging -25.
Screening CN1C(=O)c2cc(NC(=O)c3cscn3)ccc2OC[C@H]2O[C@H](CC(=O)N3CCCCC3)CC[C@H]21 returned esBAF inh 0 and Xi reactivation 1.
COc1ccc(-c2csc(Nc3cccnc3)n2)cc1 was read as MITF TRPM1 HTS 42 and Vif imaging 5.
Screening COc1ccc(S(=O)(=O)N(C)C[C@H]2Oc3ncc(/C=C/c4ccccc4)cc3C(=O)N([C@@H](C)CO)C[C@H]2C)cc1 returned esBAF inh 3 and Xi reactivation -1.
`CO[C@@H]1CN(C)C(=O)c2ccc(NC(=O)C3CC3)cc2OC[C@H](C)N(CCc2ccccc2)C[C@@H]1C` gave esBAF inh 2 and Xi reactivation 0.
For O=C(Nc1sc2c(c1C(=O)NCCCO)CCCC2)c1ccccc1 the results were MITF TRPM1 HTS 17, esBAF inh 0, Wnt bcat act 0, Vif imaging 0 and Xi reactivation 0.
CC(C)(C)C(=O)c1cnc(Nc2ccccc2Cl)s1 was read as MITF TRPM1 HTS 144*, esBAF inh inconclusive and Vif imaging -11.
For C[C@@H]1CN([C@H](C)CO)C(=O)c2cc(NC(=O)Nc3ccc4c(c3)OCO4)ccc2O[C@@H](C)CCCCO[C@H]1CN(C)S(=O)(=O)c1cn(C)cn1 the results were esBAF inh 58* and Xi reactivation -1.
`Cc1c(NC(=O)c2ccc(Cl)nc2)cccc1-c1nc2cccnc2s1` gave MITF TRPM1 HTS -11, Wnt bcat act -2, Vif imaging -15 and Xi reactivation 0.
Cc1ccc(-c2nc(CS(=O)CC(=O)NCCCN3CC(C)CC(C)C3)c(C)o2)cc1 (stereo not drawn) was read as esBAF inh -1, Wnt bcat act 0, Vif imaging -7 and Xi reactivation 22*.
Screening CCc1ccc(N(C(=O)c2ccco2)C(C(=O)NC2CCCC2)c2ccco2)cc1 (stereo not drawn) returned MITF TRPM1 HTS 5 and esBAF inh 50*.
CN(C)c1ccc(C#Cc2ccc3cc(CCCO)oc(=O)c3c2)cc1 was read as MITF TRPM1 HTS 93*, esBAF inh 57*, Wnt bcat act inconclusive, Vif imaging -11 and Xi reactivation 0.
For CC(C)(C)NC(=O)C(c1ccncc1)N(C(=O)Cn1nnc(-c2ccc(F)cc2)n1)c1ccccc1F (stereo not drawn) the results were MITF TRPM1 HTS -15, Vif imaging 60* and Xi reactivation 0.
CC(=O)Nc1sc2c(c1C#N)CCCCC2 was read as MITF TRPM1 HTS 0, esBAF inh 13, Wnt bcat act 11 and Vif imaging -8.
`O=C(C[C@H]1CC[C@H](NS(=O)(=O)c2ccccc2)[C@H](CO)O1)NCc1ccc(Cl)c(Cl)c1` gave esBAF inh 6 and Xi reactivation 0.
O=C(N/N=C/c1c[nH]c2ccccc12)c1sc2ccccc2c1Cl was read as MITF TRPM1 HTS 38, esBAF inh 60*, Vif imaging -1 and Xi reactivation 0.
COc1ccc(OCCn2c(=O)sc3ccccc32)cc1 was read as MITF TRPM1 HTS 58, Wnt bcat act -1, Vif imaging 22 and Xi reactivation 0.
Screening CN(C)/C=N/c1sc2c(c1C#N)CCCCC2 returned MITF TRPM1 HTS 72, esBAF inh 54*, Wnt bcat act 7, Vif imaging 3 and Xi reactivation 0.
Screening Clc1cccc(Nc2nc(-c3cccnc3)cs2)c1 returned MITF TRPM1 HTS 43, esBAF inh 78*, Wnt bcat act 0, Vif imaging -5 and Xi reactivation -1.
O=C(CN1C(=O)NC2(CCCCCC2)C1=O)c1ccc2c(c1)OCCO2 was read as esBAF inh 37, Wnt bcat act 67* and Vif imaging 2.
Cc1cc(/C=C(\C#N)C(=O)NCC2CCCO2)c(C)n1-c1ccc(Cl)cc1 (stereo not drawn) was read as MITF TRPM1 HTS inconclusive, esBAF inh 88* and Vif imaging -17.
CC1CC(C)CN(C(=O)CNC(=O)c2sc3ccccc3c2Cl)C1 (stereo not drawn) was read as MITF TRPM1 HTS 64, esBAF inh 23, Wnt bcat act 12, Vif imaging 0 and Xi reactivation 0.
`CC1=Nc2cc(C(=O)N3CCCC3)ccc2Sc2c(C)ccc(C)c21` gave MITF TRPM1 HTS -11, esBAF inh 2, Wnt bcat act -4, Vif imaging -1 and Xi reactivation 0.
